Nine molecules from ChEMBL document CHEMBL1124902, “Hydroxyperfluoroazobenzenes: novel inhibitors of enzymes of androgen biosynthesis” (J Med Chem, 1990) can be followed below.

Test [1] addresses T1, Steroid 17-alpha-hydroxylase/17,20 lyase (Rattus norvegicus, UniProt P11715).
T1 sequence (P11715 whole entry): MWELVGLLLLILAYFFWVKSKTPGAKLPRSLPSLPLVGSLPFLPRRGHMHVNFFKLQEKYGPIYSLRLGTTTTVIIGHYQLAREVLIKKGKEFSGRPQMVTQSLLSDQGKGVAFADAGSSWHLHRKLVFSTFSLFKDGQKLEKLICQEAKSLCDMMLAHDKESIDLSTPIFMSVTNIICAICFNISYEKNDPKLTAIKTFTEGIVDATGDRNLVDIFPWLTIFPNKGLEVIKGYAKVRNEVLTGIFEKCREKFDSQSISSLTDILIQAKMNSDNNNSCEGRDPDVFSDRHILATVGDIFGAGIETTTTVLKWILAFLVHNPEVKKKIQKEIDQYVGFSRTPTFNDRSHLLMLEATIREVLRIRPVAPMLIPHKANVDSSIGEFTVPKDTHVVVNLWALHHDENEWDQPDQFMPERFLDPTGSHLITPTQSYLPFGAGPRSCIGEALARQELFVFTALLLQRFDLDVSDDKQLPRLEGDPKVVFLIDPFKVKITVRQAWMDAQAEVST
The experiment in a line: Inhibition of 17-alpha-hydroxylase/17,20 lyase from rat testes microsomal preparation. It is filed as microsomes, Testis. An outline of the steps: (§1)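 Rat testis microsomes as enzyme source. The assay contained 1 μM [³H]progesterone, 250 μM NADPH, a glucose-6-phosphate/G6P dehydrogenase regenerating system, 1 mM MgCl₂, 0.1 mM EDTA and 0.1 mM DTT in 50 mM sodium phosphate at pH 7.4, with 5% ethanol vehicle. Incubation ran 10 min at 37 °C. Substrate, 17α-OH-progesterone and product were quantified, giving separate hydroxylase and lyase steps. Each point was run in triplicate at ≥3 concentrations, and IC50 was taken from a Dixon linear regression.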

Test [2] deals with T1, Steroid 17-alpha-hydroxylase/17,20 lyase. As to the kind of experiment: Percent inhibition of Steroid 17-alpha-hydroxylase/17,20 lyase of rat testes microsomes at 100 uM.
Test [3] deals with T2, Steroid 5-alpha-reductase (Rattus norvegicus, UniProt P24008+P31214).
T2 sequence (P24008 whole entry): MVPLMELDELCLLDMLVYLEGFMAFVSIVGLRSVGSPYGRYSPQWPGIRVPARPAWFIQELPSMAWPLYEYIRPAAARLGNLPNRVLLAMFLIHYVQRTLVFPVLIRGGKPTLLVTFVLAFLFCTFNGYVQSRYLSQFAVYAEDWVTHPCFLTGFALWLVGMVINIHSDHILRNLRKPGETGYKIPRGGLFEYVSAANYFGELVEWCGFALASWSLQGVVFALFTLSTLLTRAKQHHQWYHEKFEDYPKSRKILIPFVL
T2 sequence (P31214 whole entry): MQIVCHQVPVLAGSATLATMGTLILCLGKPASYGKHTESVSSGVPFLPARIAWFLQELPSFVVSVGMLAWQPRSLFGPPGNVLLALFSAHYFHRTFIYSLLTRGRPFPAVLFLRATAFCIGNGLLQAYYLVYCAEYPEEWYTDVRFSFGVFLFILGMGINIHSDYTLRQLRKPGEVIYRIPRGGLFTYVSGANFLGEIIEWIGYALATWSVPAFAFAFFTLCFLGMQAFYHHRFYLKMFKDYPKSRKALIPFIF
As to the kind of experiment: Inhibition of rat testosterone-5 alpha-reductase activity at pH 6.6 from rat. In kind it is protein assay. An outline of the steps: (§2)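 Crude nuclear fraction (ca. 1.5 mg) from adult Wistar rat ventral prostate, in 50 mM potassium phosphate. The substrate was 5 μM testosterone with 4-[¹⁴C]testosterone, plus 1 mM NADPH and 1 mM DTT. Incubation ran 30 min at 37 °C and was stopped with ethyl acetate/HgCl₂. [¹⁴C]DHT was measured by TLC radioscan. Inhibitors were added in 2% DMSO at 1, 2, 5, 10 and 20 μM, with assays in duplicate.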

The target of test [4] is T2, Steroid 5-alpha-reductase. As to the kind of experiment: Inhibition of Testosterone-5 alpha-reductase activity at pH 7.4 from rat. In kind it is protein assay. An outline of the steps:
as §2

The target of test [5] is T1, Steroid 17-alpha-hydroxylase/17,20 lyase. As to the kind of experiment: Inhibition of Steroid 17-alpha-hydroxylase/17,20 lyase from rat testes microsomal preparation. An outline of the steps:
as §1

For test [6] the target is unchanged. The experiment in a line: Percent inhibition of Steroid 17-alpha-hydroxylase/17,20 lyase from rat testes microsomes at 100 uM.
Test [7] has as its target T2, Steroid 5-alpha-reductase. The experiment in a line: Binding constant of Testosterone-5 alpha-reductase activity at pH 7.4. In kind it is protein assay.
Test [8] has as its target T1, Steroid 17-alpha-hydroxylase/17,20 lyase. The experiment in a line: Percent inhibition of 17-alpha-hydroxylase/17,20 lyase of rat testes microsomes at 100 uM.
Test [9] deals with T2, Steroid 5-alpha-reductase. The experiment in a line: Inhibition of Testosterone-5 alpha-reductase activity at pH 7.4 from rat; B = no inhibition at the highest concentration tested (20 uM). It is filed as protein assay. An outline of the steps:
as §2

Test [10] has as its target T2, Steroid 5-alpha-reductase. The experiment in a line: Inhibition of Testosterone-5 alpha-reductase activity at pH 6.6 from rat; B = no inhibition at the highest concentration tested (20 uM). In kind it is protein assay. An outline of the steps: as §2

Turning to `Oc1c(F)c(F)c(/N=N/c2c(F)c(F)c(F)c(F)c2F)c(F)c1F`, the IC50 (usually the concentration at which inhibition is half-maximal) was determined as 30 µM in test [1], 2 µM in [3], 14 µM in [4] and 33 µM in test [5]. In addition, the inhibition (in general, the drop in the measured response relative to a control, in per cent) at 100 µM in test [2] was determined as 76%; in test [6] it was 71%. For the same molecule, in [7], the Ki (usually the equilibrium dissociation constant of an inhibitor or competing ligand from its target) was found to be 10 µM.
Turning to `Fc1c(F)c(F)c2c(c1F)N=Nc1c(F)c(F)c(F)c(F)c1O2`, the IC50 in [1] amounted to 50 µM; in test [5], 15 µM. In addition, the inhibition at 100 µM amounted to 67% in test [8] and 88% in [6].
On to `Oc1c(F)c(F)c(/N=N/c2c(F)c(F)c(O)c(F)c2F)c(F)c1F`, for which the results for the inhibition at 100 µM in test [8] and in test [6] were 15% and 14%, respectively. The IC50 was 0.79 µM in [3] and 5 µM in [4]. Also, the Ki in [7] amounted to 4 µM.
As to `Oc1ccc(/N=N/c2ccccc2)cc1`, the inhibition at 100 µM is 6% in [8] and 0% in test [6]. Further, the IC50 result in test [9] is recorded as “No inhibition”.
On to `Oc1c(F)c(F)c(F)c(F)c1/N=N/c1c(F)c(F)c(F)c(F)c1F`, for which the IC50 was 63 µM in test [1], “No inhibition” in [10] and 16 µM in test [5]. The inhibition at 100 µM in [8] was determined as 62%; in test [6], 83%.
As to `Fc1c(F)c(F)c(/N=N/c2c(F)c(F)c(F)c(F)c2F)c(F)c1F`, the values for the inhibition at 100 µM in [8] and in test [6] were 4% and 0%, respectively. Also, the IC50 entry in [9] is reported as “No inhibition”.
In the same order, the values of `c1ccc(/N=N/c2ccccc2)cc1` [AZOBENZENE] are 0%, 0% and “No inhibition”.
Regarding `CC(=O)N1CCN(c2ccc(OCC3COC(Cn4ccnc4)(c4ccc(Cl)cc4Cl)O3)cc2)CC1` (stereo unspecified) [KETOCONAZOLE], the figures for the IC50 in test [1] and in [5] were 6 µM and 11 µM, respectively. Further, the inhibition at 100 µM in [8] was 62%; in test [6], 48%.
In the case of `CC(=O)[C@H]1CC[C@H]2[C@@H]3CCC4=CC(=O)CC[C@]4(C)[C@H]3CC[C@]12C` [PROGESTERONE], the IC50 in test [3] stood at 1.6 µM; in test [4] it was 2.6 µM.
